Test results published in ChEMBL document CHEMBL1250544, “Diversity-oriented synthesis of cyclic acyldepsipeptides leads to the discovery of a potent antibacterial agent” (2010).
Values after ≈ are worked out from the molar mass of the structure shown.

Key:
[1] = tested on: Staphylococcus aureus; experiment: Antimicrobial activity against methicillin-susceptible Staphylococcus aureus ATCC 3556 after 24 hrs by broth microdilution assay; format: functional
Summary of the method: (§1)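 CLSI broth microdilution run in duplicate. Compounds were dissolved in DMSO and serially diluted twofold in cation-adjusted Mueller–Hinton broth (25 µg/mL calcium, 12.5 µg/mL magnesium). Inoculum was verified by colony counts on tryptic soy agar. MIC was the lowest concentration visually inhibiting >99% of colonies.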

[2] = tested on: Enterococcus faecalis; experiment: Antimicrobial activity against Enterococcus faecalis ATCC 29212 after 24 hrs by broth microdilution assay; format: functional; settings: ATCC 29212, 24 h; summary of the method: as §1
[3] = tested on: Staphylococcus aureus; experiment: Antimicrobial activity against methicillin-resistant Staphylococcus aureus from blood after 24 hrs by broth microdilution assay; format: functional
Summary of the method: (§2)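 CLSI broth microdilution in duplicate on clinical isolates from Veterans Affairs Medical Center patients. Compounds were dissolved in DMSO and serially diluted twofold in cation-adjusted Mueller–Hinton broth (25 µg/mL Ca, 12.5 µg/mL Mg). Inoculum was verified by colony counts on tryptic soy agar. MIC is the lowest concentration visually inhibiting >99%.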

[4] = tested on: Enterococcus faecalis; experiment: Antimicrobial activity against vancomycin-resistant Enterococcus faecalis clinical isolate obtained from rectal swab after 24 hrs by broth microdilution assay
[5] = tested on: Enterococcus faecium; experiment: Antimicrobial activity against vancomycin-resistant Enterococcus faecium clinical isolate obtained from tissue after 24 hrs by broth microdilution assay; format: functional; summary of the method: as §2
[6] = tested on: Enterococcus faecalis; experiment: Antimicrobial activity against Enterococcus faecalis clinical isolate obtained from rectal swab after 24 hrs by broth microdilution assay; format: functional; summary of the method: as §1
[7] = Staphylococcus aureus, ATCC 3556, 24 h, read-out: MIC
[8] = Staphylococcus aureus, 24 h, read-out: MBC

Compound: CCCC/C=C/C(=O)N[C@@H](Cc1cccc(F)c1)C(=O)N[C@@H]1COC(=O)[C@@H]2CCCN2C(=O)[C@H](C)NC(=O)[C@@H]2CCCCN2C(=O)[C@@H]2CCCN2C1=O
- MIC [1]: 1.25 µg/mL (≈ 1.69 µM)
- MIC [1, 7]: 1.25 µg/mL (≈ 1.69 µM)
- MBC [2]: 1.25 µg/mL (≈ 1.69 µM)
- MIC [2]: 0.16 µg/mL (≈ 0.217 µM)
- MBC [3]: 1.25 µg/mL (≈ 1.69 µM)
- MBC [3, 8]: 1.25 µg/mL (≈ 1.69 µM)
- MBC [4]: 0.04 µg/mL (≈ 0.0541 µM)
- MIC [4]: 0.04 µg/mL (≈ 0.0541 µM)
- MBC [5]: 0.08 µg/mL (≈ 0.108 µM)
- MIC [5]: 0.08 µg/mL (≈ 0.108 µM)
- MBC [6]: 0.04 µg/mL (≈ 0.0541 µM)
- MIC [6]: 0.04 µg/mL (≈ 0.0541 µM)

Compound: CCCC/C=C/C(=O)N[C@@H](Cc1cccc(F)c1)C(=O)N[C@@H]1COC(=O)[C@@H]2CCCN2C(=O)[C@H](C)NC(=O)[C@H]2CCCCN2C(=O)[C@@H]2CCCN2C1=O
- MIC [1, 7]: > 312 µg/mL
- MBC [3, 8]: > 312 µg/mL

Compound: CCCC/C=C/C(=O)N[C@@H](Cc1cccc(F)c1)C(=O)N[C@@H]1COC(=O)[C@@H]2CCCN2C(=O)[C@H](C)NC(=O)[C@@H]2CC(C)CCN2C(=O)[C@@H]2CCCN2C1=O (some centres undefined)
- MIC [1, 7]: 0.6 µg/mL (≈ 0.797 µM)
- MBC [2]: 0.08 µg/mL (≈ 0.106 µM)
- MIC [2]: 0.04 µg/mL (≈ 0.0531 µM)
- MBC [4]: 0.04 µg/mL (≈ 0.0531 µM)
- MIC [4]: 0.04 µg/mL (≈ 0.0531 µM)
- MBC [5]: 0.08 µg/mL (≈ 0.106 µM)
- MIC [5]: 0.04 µg/mL (≈ 0.0531 µM)
- MBC [6]: 0.04 µg/mL (≈ 0.0531 µM)
- MIC [6]: 0.02 µg/mL (≈ 0.0266 µM)

Compound: CCCC/C=C/C(=O)N[C@@H](Cc1cccc(F)c1)C(=O)N[C@@H]1COC(=O)[C@@H]2CCCN2C(=O)[C@H](C)NC(=O)[C@H]2CC(C)CCN2C(=O)[C@@H]2CCCN2C1=O (some centres undefined)
- MIC [1, 7]: > 156 µg/mL

Compound: CCCC/C=C/C(=O)N[C@@H](Cc1cccc(F)c1)C(=O)N[C@@H]1COC(=O)[C@@H]2CCCN2C(=O)[C@H](C)NC(=O)C2(CCC2)N(C)C(=O)[C@@H]2CCCN2C1=O
- MIC [1]: >312 µg/mL
- MIC [1, 7]: 312 µg/mL (≈ 422 µM)
- MBC [3, 8]: > 312 µg/mL

Compound: CCCC/C=C/C(=O)N[C@@H](Cc1cccc(F)c1)C(=O)N[C@@H]1COC(=O)[C@@H]2CCCN2C(=O)[C@H](C)NC(=O)C2(CCCC2)N(C)C(=O)[C@@H]2CCCN2C1=O
- MBC [3, 8]: > 312 µg/mL

Compound: CCCC/C=C/C(=O)N[C@@H](Cc1cccc(F)c1)C(=O)N[C@@H]1COC(=O)[C@@H]2CCCN2C(=O)[C@H](C)NC(=O)C2(CCCCC2)N(C)C(=O)[C@@H]2CCCN2C1=O
- MBC [3, 8]: > 312 µg/mL
